The text below walks through data of PubChem BioAssay.

For orientation: viability means a read-out of living cells in per cent, often relative to untreated cells. In general, inhibition refers to the drop in the measured response relative to a control, in per cent.

The nature of test [1]: reduced viability of SK-BR-3 breast cancer cells – cell-based, 24 h, human, pilot screen (AID 572).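 Also: compound exposure lasted between 18 and 24 h rather than exactly 24 h; 100% = carrier-treated control wells.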 As to conditions: SK-BR-3 viability, CellTiter-Glo luminescence, at 10 µM, stronger effect = lower value. A general note: ATP-based viability assays read luminescence as a measure of living cells.
Test [2] is described as follows: HUVEC growth inhibition – cell-based, human, primary screen (AID 575;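 active = viability at or below 30% in both replicate assays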;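 also: 100% = median of untreated cell wells with 0.1% DMSO on each plate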). The following applies: HUVEC proliferation, CellTiter-Glo luminescence, 72 h; at 10 µM; stronger effect = lower value. The procedure, abridged:
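Test system – primary HUVEC, no more than 12 passages · Dosing – one dose, 10 µM final, 0.1% DMSO · Times – 72 h treatment at 37 °C · Measured by – ATP-based CellTiter-Glo luminescent read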

Test [3] in a line: H69AR cell proliferation blockers – human, duplicate replicates, primary screen (AID 580;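 active = viability at or under a set limit in both replicates, limit being median viability minus 3 SD, cut at about 48% in these data, passing the limit was not always enough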;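 also: 100% = mean luminescence of untreated wells and 0% = no signal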). The following applies: H69AR lung tumor cells viability, ATP luminescence, 72 h; at 10 µM; stronger effect = lower value.
Test [4] in a line: MRP1 drug-resistance reversers in H69AR cells – cell-based, doxorubicin co-treatment, pilot screen (AID 601;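 active = viability loss from added drug above about 55%, and viability with drug at most 40%, in both replicates, limit read from the data, passing the limit was not always enough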). The following applies: CellTiter-Glo, 72 h, at 10 µM; for differential viability (reversal): stronger effect = higher value.
Test [5] in a line: yeast transport mutant growth inhibition pilot in 384-well plates, post-Golgi transport modulator project (AID 636; in the data active = inhibition above about 31%). As to conditions: absorbance 615 nm, about 18 h, stronger effect = higher value.
The nature of test [6]: growth suppression of yeast trafficking mutant, preliminary HTS, modulators of trafficking downstream of Golgi apparatus project, 1536-format plate, OD 615 nm (AID 637; in the data active = inhibition above about 30%). As to conditions: yeast transport mutant growth, absorbance 615 nm, 18 h; stronger effect = higher value.
Setting [7] is: H69AR cells + 2 uM doxorubicin, measured here: viability with 2 uM doxorubicin, stronger effect = lower value.
Setting [8] is: H69AR cells, compound alone cytotoxicity.

Each structure is given as a SMILES string. The source made the active and inactive calls.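 The calls were made as follows, unless noted: active = viability at or below 10% of carrier control in both of two separate runs; inconclusive = viability at or below 10% in only one of the two runs; inactive = the rest.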

In the case of `Cc1oc2c(c1C(=O)NCc1ccccc1)CCCC2`, the viability in test [1] was 81% (inactive); in test [2], 97% (inactive); in test [3], 107% (inactive); in test [4] (setting [7]), 99%; in test [4] (setting [8]) it was 107%. Moreover, the differential viability (reversal) in test [4] (H69AR cells + 2 uM doxorubicin) is 8.32% (inactive). Also, the results for the inhibition in test [5] and in test [6] were -4.93% (inactive) and -1.64% (inactive), respectively.

For `O=C(NCC1CCCO1)C1CCC(CNS(=O)(=O)c2ccccc2)CC1` (stereo unspecified), the viability in test [1] was 101% (inactive); in test [2], 81.6% (inactive); in test [3], 90.3% (inactive); in test [4] (setting [7]) it was 84.8%; in test [4] (setting [8]), 90.3%. Besides, in test [4] (H69AR cells + 2 uM doxorubicin), the differential viability (reversal) is 5.42% (inactive). Besides, the inhibition was 1.95% (inactive) in test [5] and -1.31% (inactive) in test [6].

With `CCCN(CCC)C(=O)CC(c1ccc(F)cc1)c1ccco1` (stereo unspecified), the viability in test [1] is 71% (inactive); in test [2] it was 80.7% (inactive); in test [3], 80.8% (inactive); in test [4] (setting [7]) it was 86.8%; in test [4] (setting [8]), 80.8%. The differential viability (reversal) in test [4] (H69AR cells + 2 uM doxorubicin) was -6.06% (inactive). The inhibition in test [5] was -5.48% (inactive); in test [6], -0.91% (inactive).

Take `Cc1cc(NC(=O)C(C)(C)C)no1`: the viability in test [1] is 82% (inactive); in test [2], 92.7% (inactive); in test [3], 99.2% (inactive); in test [4] (setting [7]), 83.3%; in test [4] (setting [8]) it was 99.2%. The differential viability (reversal) in test [4] (H69AR cells + 2 uM doxorubicin) is 16% (inactive). In addition, the inhibition was -1.2% (inactive) in test [5] and -0.73% (inactive) in test [6].

As to `NC(=O)C1CCN(C(=S)c2cccs2)CC1`, the viability is 77% (inactive) in test [1]; 102% (inactive) in test [2]; 96.1% (inactive) in test [3]; 84.7% in test [4] (setting [7]); 96.1% in test [4] (setting [8]). Besides, in test [4] (H69AR cells + 2 uM doxorubicin), the differential viability (reversal) was 11.5% (inactive). Also, the inhibition in test [5] is -8.49% (inactive); in test [6], 3.39% (inactive).

Turning to `CCOc1nc(-c2ccncc2)nc2ccccc12`, the viability is 100% (inactive) in test [1]; 93.7% (inactive) in test [2]; 92.6% (inactive) in test [3]; 92.1% in test [4] (setting [7]); 92.6% in test [4] (setting [8]). In addition, in test [4] (H69AR cells + 2 uM doxorubicin), the differential viability (reversal) is 0.47% (inactive). Besides, the inhibition in test [5] was -7.4% (inactive); in test [6] it was 9.35% (inactive).

For the compound `NS(=O)(=O)c1ccc(NC(=O)CSc2nnc(Cc3cccs3)n2-c2ccccc2)cc1`, the viability is 57% (inactive) in test [1]; 93.6% (inactive) in test [2]; 93.3% (inactive) in test [3]; 89.2% in test [4] (setting [7]); 93.3% in test [4] (setting [8]). Besides, the differential viability (reversal) in test [4] (H69AR cells + 2 uM doxorubicin) is 4.08% (inactive). The figures for the inhibition in test [5] and in test [6] were -7.53% (inactive) and 2.18% (inactive), respectively.

Turning to `CSc1oc(-c2ccccc2)nc1S(=O)(=O)c1ccc(F)cc1`, the viability in test [1] was 92% (inactive); in test [2], 73.2% (inactive); in test [3], 82.6% (inactive); in test [4] (setting [7]) it was 82.1%; in test [4] (setting [8]) it was 82.6%. Moreover, the differential viability (reversal) in test [4] (H69AR cells + 2 uM doxorubicin) is 0.495% (inactive). Also, the inhibition in test [5] was -6.3% (inactive); in test [6] it was -1.61% (inactive).

Consider `CCc1nc2sc3ccccc3c(=O)c2c(=O)n1Cc1ccco1`, for which the viability in test [1] is 73% (inactive); in test [2], 82.6% (inactive); in test [3], 77% (inactive); in test [4] (setting [7]), 74.5%; in test [4] (setting [8]), 77%. In addition, in test [4] (H69AR cells + 2 uM doxorubicin), the differential viability (reversal) is 2.49% (inactive). Also, the inhibition was -3.77% (inactive) in test [5] and 0.98% (inactive) in test [6].

`COCCNC(=O)c1snc2ccc(Cl)cc12`: the viability in test [1] was 89% (inactive); in test [2], 83.4% (inactive); in test [3], 102% (inactive); in test [4] (setting [7]) it was 91.5%; in test [4] (setting [8]) it was 102%. In addition, the differential viability (reversal) in test [4] (H69AR cells + 2 uM doxorubicin) was 10.2% (inactive). In addition, the inhibition is 4.42% (inactive) in test [5] and 4.43% (inactive) in test [6].

`Cc1ccc(NC(=O)CSC2=C(C#N)C(c3ccc4c(c3)OCO4)CC(=O)N2)cc1C` (stereo unspecified): the viability in test [1] is 64% (inactive); in test [2], 92.9% (inactive); in test [3], 88.6% (inactive); in test [4] (setting [7]), 93.4%; in test [4] (setting [8]), 88.6%. The differential viability (reversal) in test [4] (H69AR cells + 2 uM doxorubicin) was -4.82% (inactive). The inhibition in test [5] is 7.7% (inactive); in test [6], -2.55% (inactive).

For `COc1ccc(Cn2c(N)c(C#N)c3nc4ccccc4nc32)cc1OC`, the viability in test [1] is 95% (inactive); in test [2] it was 100% (inactive); in test [3], 99.5% (inactive); in test [4] (setting [7]), 86.9%; in test [4] (setting [8]) it was 99.5%. Moreover, the differential viability (reversal) in test [4] (H69AR cells + 2 uM doxorubicin) is 12.6% (inactive). Further, the values for the inhibition in test [5] and in test [6] were -6.58% (inactive) and 0.48% (inactive), respectively.
